Measurements published in publication PMC3722612 (Archives of biochemistry and biophysics, 2013).

Experiments:
N[C@@H](CCC(=O)O)C(=O)O = assay: purified protein; conditions: conditions not stated separately for this enzyme
[1] = system: CC(=O)N[C@H]1[C@@H](OP(=O)(O)OP(=O)(O)OC[C@H]2O[C@@H](n3ccc(=O)[nH]c3=O)[C@H](O)[C@@H]2O)O[C@H](C)C(=O)[C@@H]1O; assay: purified protein; conditions: conditions not stated separately for this enzyme
[2] = system: CC(=O)SCCNC(=O)CCNC(=O)[C@H](O)C(C)(C)COP(=O)(O)OP(=O)(O)OC[C@H]1O[C@@H](n2cnc3c(N)ncnc32)[C@H](O)[C@@H]1OP(=O)(O)O; assay: purified protein; conditions: conditions not stated separately for this enzyme
[3] = system: CC(=O)N[C@H]1[C@@H](OP(=O)(O)OP(=O)(O)OC[C@H]2O[C@@H](n3ccc(=O)[nH]c3=O)[C@H](O)[C@@H]2O)O[C@H](C)[C@@H](N)[C@@H]1O; assay: purified protein; conditions: conditions not stated separately for this enzyme
WeeI = assay: continuous DTNB; format: biochemical, Acinetobacter baumannii; conditions: AcCoA saturating, 5 mM MgCl2, 50 mM HEPES pH 7.4, 25 °C
How it was run: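 AcCoA and UDP-4-amino varied separately, the other held saturating; AcCoA Km taken at 4 mM UDP-4-amino. Initial rates from the linear portion over 5 min; duplicates; background without UDP-4-amino subtracted.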

WeeH = WeeH (Acinetobacter baumannii, UniProt V5RC66); assay: radioactive transfer to Und-P, organic extraction; format: biochemical; conditions: undecaprenyl phosphate, 50 mM MgCl2, 30 mM Tris-acetate pH 8.0, 1% Triton X-100, 3% DMSO, 25 °C

Compound	Km [2] [µM]	kcat [2] [s⁻¹]	kcat/Km [2] [M⁻¹ s⁻¹]	Km [3] [µM]	kcat [3] [s⁻¹]	kcat/Km [3] [M⁻¹ s⁻¹]	also measured
PglE (Campylobacter jejuni subsp. jejuni NCTC 11168 = ATCC 700819)	–	–	–	–	–	–	Km (N[C@@H](CCC(=O)O)C(=O)O): 11,000 ± 340 μM; kcat (N[C@@H](CCC(=O)O)C(=O)O): 0.028 ± 0.0003 s⁻¹; kcat/Km (N[C@@H](CCC(=O)O)C(=O)O): 2.6 M⁻¹ s⁻¹; Km [1]: 366 ± 57 µM; kcat [1]: 2.4 ± 0.1 s⁻¹; kcat/Km [1]: 6600 M⁻¹ s⁻¹
PglB-ATD (Neisseria gonorrhoeae FA 1090)	338 ± 47	2300 ± 110	6.9e+06	192 ± 26	2000 ± 82	1e+07	–
CC(=O)N[C@H]1[C@@H](OP(=O)(O)OP(=O)(O)OC[C@H]2O[C@@H](n3ccc(=O)[nH]c3=O)[C@H](O)[C@@H]2O)O[C@H](C)[C@@H](N)[C@@H]1O [UDP-4-amino, UDP-2-acetamido-4-amino-2,4,6-trideoxy-α-D-glucose]	–	–	–	–	–	–	Km (WeeI): 4300 ± 140 µM
CC(=O)N[C@H]1[C@@H](OP(=O)(O)OP(=O)(O)OC[C@H]2O[C@@H](n3ccc(=O)[nH]c3=O)[C@H](O)[C@@H]2O)O[C@H](C)[C@@H](NC(C)=O)[C@@H]1O [UDP-diNAcBac, UDP-2,4-diacetamido-2,4,6-trideoxy-α-D-glucose]	–	–	–	–	–	–	radioactive transfer to Und-P, organic extraction (WeeH): This phosphoglycosyltransferase exhibited clear selectivity for UDP-diNAcBac over all other UDP-sugars
PglD (Campylobacter jejuni subsp. jejuni NCTC 11168 = ATCC 700819)	194 ± 30	11000 ± 500	5.5e+07	311 ± 23	12000 ± 380	4e+07	–
